The source made the active and inactive calls.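 The calls were made as follows, unless noted: active = calcium signal ratio cut to more than 3 SD under the fully stimulated control mean yet still positive, in both repeats and the primary screen; inactive = the rest.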
The molecules below were run against Short transient receptor potential channel 4 (Mus musculus) (UniProt Q9QUQ5) (assay: inhibitors of mouse TRPC4 channel, confirmation, cell-based, Fluo4, HEK293 TRPC4beta/mu-opioid (AID 2636;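 active = calcium signal cut by more than 3 SD below the full-agonist control yet still positive, in both repeats and the earlier primary screen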)). Conditions: DAMGO, Fluo4 calcium flux, at 10 µM; active compounds read high.
Chain of Short transient receptor potential channel 4 (Mus musculus) (Q9QUQ5 whole entry, looked up): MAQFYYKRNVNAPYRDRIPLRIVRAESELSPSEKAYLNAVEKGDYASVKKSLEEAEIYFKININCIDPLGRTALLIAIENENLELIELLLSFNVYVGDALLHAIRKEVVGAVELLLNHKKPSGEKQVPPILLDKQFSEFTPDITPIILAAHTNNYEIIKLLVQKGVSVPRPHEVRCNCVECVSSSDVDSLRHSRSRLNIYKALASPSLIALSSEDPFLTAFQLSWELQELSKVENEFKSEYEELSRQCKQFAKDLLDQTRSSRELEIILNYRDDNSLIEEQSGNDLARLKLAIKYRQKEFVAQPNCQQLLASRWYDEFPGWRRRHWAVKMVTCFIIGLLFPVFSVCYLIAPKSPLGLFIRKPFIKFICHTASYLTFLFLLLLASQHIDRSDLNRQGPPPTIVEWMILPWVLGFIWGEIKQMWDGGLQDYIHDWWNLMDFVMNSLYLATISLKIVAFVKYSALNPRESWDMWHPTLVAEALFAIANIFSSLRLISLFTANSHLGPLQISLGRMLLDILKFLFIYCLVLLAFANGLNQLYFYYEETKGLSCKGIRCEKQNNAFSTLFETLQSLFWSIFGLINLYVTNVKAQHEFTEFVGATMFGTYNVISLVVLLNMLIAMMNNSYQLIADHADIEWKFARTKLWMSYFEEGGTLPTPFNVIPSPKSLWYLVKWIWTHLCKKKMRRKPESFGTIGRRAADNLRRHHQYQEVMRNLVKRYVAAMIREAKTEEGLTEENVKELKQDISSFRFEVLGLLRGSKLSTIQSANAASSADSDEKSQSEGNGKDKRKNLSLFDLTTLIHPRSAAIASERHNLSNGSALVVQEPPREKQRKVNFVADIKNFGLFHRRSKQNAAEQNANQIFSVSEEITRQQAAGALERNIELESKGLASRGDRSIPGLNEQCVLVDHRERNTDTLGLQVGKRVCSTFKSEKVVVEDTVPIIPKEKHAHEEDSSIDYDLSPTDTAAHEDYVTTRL
In short: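 Test system – HEK293 cells stably co-expressing mouse TRPC4beta and mu-opioid receptor · Reagent – DAMGO agonist, submaximal followed by maximal addition · Technique – Fluo4 calcium flux fluorescence, kinetic read · Control set – no-compound wells and DAMGO maximal-stimulus wells · Doses – single final compound concentration of 10 µM · Timing – compound pre-incubation 110 s before DAMGO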
For CN(C)C(CNC(=O)c1oc2ccccc2c1CSc1ncn[nH]1)c1ccco1 (stereo not drawn), the inhibition was 85% (active). Cc1nn(-c2ccccc2)c(Cl)c1CN(C(=O)CCl)c1ccc(Cl)cc1 was tested, and the inhibition was 93% (active). COc1ccccc1N1CCc2c(C)nc3c(OC)cccc3c21 was tested, and the inhibition was 92% (active). Cc1cc(CN2CCCC(C(=O)Nc3ccc(-c4nc5ccccc5[nH]4)cc3)C2)n[nH]1 (stereo not drawn) was tested, and the inhibition was 77% (active). For CCCCNCC1C(Oc2ccc(Cl)cc2)C(=O)N1c1ccccc1C (stereo not drawn), the outcome was “inactive”. In the case of O=C1COc2ccc(N3C(=O)C=CC3=O)cc2N1, the inhibition is reported as 88% (active). In the case of Cc1nc2scc(-c3ccccc3)c2c(=O)n1N=C1C=CC(=O)C=C1, the inhibition is reported as 69% (active). For CCOC(=O)C1=NN(c2ccccc2C)C2=NC(C)=C(C(=O)OC)C(c3cccc(OC)c3)N12 (stereo not drawn), the inhibition was 75% (active). With N/C(Cc1cccc2ccccc12)=N\OC(=O)c1cccs1 the inhibition was 54% (active). CCCSc1nc(N)nc(-c2cccs2)c1C#N was tested, and the inhibition was 89% (active). Cc1ccc(NC(=O)c2cc(N3C(=O)C=CC3=O)ccc2N2CCOCC2)cc1 was tested, and the inhibition was 91% (active). With Cc1ccc(NC(=O)CNc2ccccc2CN(C)C2CCCCC2)cc1 the inhibition was 76% (active). For CC1(C)CC(NC(=O)c2cc(COc3cccc(C(F)(F)F)c3)on2)CCO1 (stereo not drawn), the inhibition was 90% (active). With COc1ccc(C2=NN(C(=O)c3ccccc3)C(c3ccc(OC)c(OC)c3)C2)c(O)c1 (stereo not drawn) the inhibition was 66% (active). In the case of CCCn1nc([N+](=O)[O-])c(C(C#N)c2nc3ccccc3o2)c(Cl)c1=O (stereo not drawn), the inhibition is reported as 96% (active). COc1ccc(C(CNc2ccc(C(F)(F)F)cn2)N(C)C)cc1OC (stereo not drawn) was tested, and the outcome was “inactive”. For COc1cccc(C2=NN(C(=O)c3ccco3)C(c3ccco3)C2)c1 (stereo not drawn), the inhibition was 71% (active). With c1ccc(Cn2c(NCc3ccco3)nc3ccccc32)cc1 the inhibition was 95% (active). In the case of CC(=O)c1ccc2c(c1)N(C)c1ccccc1S2, the inhibition is reported as 84% (active). CCOC(=O)C1CCN(CC(O)COc2ccc(C(C)(C)C)cc2)CC1 (stereo not drawn) was tested, and the outcome was “inactive”. In the case of CC(C)C1=Nc2cccc3cccc(c23)N1, the inhibition is reported as 95% (active). In the case of Cc1cccc2nc(CSc3ccc(Cl)cc3)cn12, the inhibition is reported as 90% (active). For O=C(NC1CCCCC1)N1CCN(C(c2ccccc2)c2ccccc2)CC1, the outcome was “inactive”. With COc1cc(CNC2CCCC2)c(Br)cc1OCc1ccccc1 the inhibition was 87% (active). In the case of COc1ccc(Nc2cc(C)nc3ccc(OC)cc23)cc1, the inhibition is reported as 91% (active). In the case of Cc1ccc(NC(=S)N(CCCN(C)C)Cc2cc3cc4c(cc3[nH]c2=O)OCO4)c(C)c1, the inhibition is reported as 96% (active). COc1ccc(CN2CCN(Cc3ccc(C(F)(F)F)cc3)CC2)c(OC)c1 was tested, and the inhibition was 95% (active). In the case of Cn1cc(CNCC2CCCO2)c(-c2ccc(Oc3ccccc3)cc2)n1 (stereo not drawn), the inhibition is reported as 92% (active). In the case of CCCCCCCCCCCCOC(=O)C[N+](C)(C)C, the outcome is reported as “inactive”. In the case of CN(C)CCCN(C(=O)c1ccc(S(=O)(=O)N2CCCC2)cc1)c1nc2c(F)cc(F)cc2s1, the inhibition is reported as 68% (active). In the case of C=C(c1ccc(O)cc1)c1ccc(O)cc1, the inhibition is reported as 89% (active). C/C(N)=C(/C#N)C(=O)COC(=O)CC12CC3CC(CC(C3)C1)C2 was tested, and the inhibition was 83% (active). Cc1cccc2cc(CN(CCCN(C)C)C(=S)NCCc3ccccc3)c(=O)[nH]c12 was tested, and the outcome was “inactive”. For Nc1cc(C(F)(F)F)ccc1Nc1ccccc1, the inhibition was 90% (active). CCC(C)NC(C(=O)Nc1ccc(Cl)c([N+](=O)[O-])c1)c1ccccc1 (stereo not drawn) was tested, and the inhibition was 73% (active). In the case of COCCn1c(SCc2cccc([N+](=O)[O-])c2)nc2ccccc2c1=O, the inhibition is reported as 94% (active). For O=C(Nc1cccc(Cl)c1)N1CCN2C(=O)c3ccccc3C12c1ccccc1 (stereo not drawn), the inhibition was 69% (active). In the case of CC(C)n1c(NCc2c[nH]c3ccccc23)nc2ccccc21, the inhibition is reported as 50% (active). With Cc1nn(-c2ccccc2)c2[nH]c(C(F)(F)F)cc(=O)c12 the inhibition was 49% (active).

The molecules below were run against Short transient receptor potential channel 4 (Mus musculus) (UniProt Q9QUQ5) (assay: inhibitors of mouse TRPC4 channel, confirmation, cell-based, second round, Fluo4, HEK293 TRPC4beta/mu-opioid, 1 µM (AID 2637;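 as to inhibition: percent of integrated ratio relative to wells lacking test compound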)). Conditions: Fluo4 calcium flux, DAMGO, at 1 µM; active compounds read high.
In short: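 Doses: 1 µM single point / Material: HEK293 cells with TRPC4beta plus mu-opioid receptor / Control set: DAMGO ECmax control wells and wells without test compound / Schedule: dye loading 45 min room temperature, compound pre-incubation 110 s / Measured by: kinetic Fluo4 Ca2+ fluorescence reading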
For CN(C)C(CNC(=O)c1oc2ccccc2c1CSc1ncn[nH]1)c1ccco1 (stereo not drawn), the inhibition was 48% (active). For Cc1nn(-c2ccccc2)c(Cl)c1CN(C(=O)CCl)c1ccc(Cl)cc1, the inhibition was 69% (active). With COc1ccccc1N1CCc2c(C)nc3c(OC)cccc3c21 the inhibition was 44% (active). For Cc1cc(CN2CCCC(C(=O)Nc3ccc(-c4nc5ccccc5[nH]4)cc3)C2)n[nH]1 (stereo not drawn), the inhibition was 61% (active). With CCCCNCC1C(Oc2ccc(Cl)cc2)C(=O)N1c1ccccc1C (stereo not drawn) the outcome was “inactive”. For O=C1COc2ccc(N3C(=O)C=CC3=O)cc2N1, the outcome was “inactive”. Cc1nc2scc(-c3ccccc3)c2c(=O)n1N=C1C=CC(=O)C=C1 was tested, and the outcome was “inactive”. CCOC(=O)C1=NN(c2ccccc2C)C2=NC(C)=C(C(=O)OC)C(c3cccc(OC)c3)N12 (stereo not drawn) was tested, and the outcome was “inactive”. With N/C(Cc1cccc2ccccc12)=N\OC(=O)c1cccs1 the inhibition was 55% (active). For CCCSc1nc(N)nc(-c2cccs2)c1C#N, the inhibition was 50% (active). With Cc1ccc(NC(=O)c2cc(N3C(=O)C=CC3=O)ccc2N2CCOCC2)cc1 the inhibition was 38% (active). In the case of Cc1ccc(NC(=O)CNc2ccccc2CN(C)C2CCCCC2)cc1, the outcome is reported as “inactive”. In the case of CC1(C)CC(NC(=O)c2cc(COc3cccc(C(F)(F)F)c3)on2)CCO1 (stereo not drawn), the outcome is reported as “inactive”. COc1ccc(C2=NN(C(=O)c3ccccc3)C(c3ccc(OC)c(OC)c3)C2)c(O)c1 (stereo not drawn) was tested, and the outcome was “inactive”. With CCCn1nc([N+](=O)[O-])c(C(C#N)c2nc3ccccc3o2)c(Cl)c1=O (stereo not drawn) the outcome was “inactive”. For COc1ccc(C(CNc2ccc(C(F)(F)F)cn2)N(C)C)cc1OC (stereo not drawn), the inhibition was 69% (active). COc1cccc(C2=NN(C(=O)c3ccco3)C(c3ccco3)C2)c1 (stereo not drawn) was tested, and the outcome was “inactive”. c1ccc(Cn2c(NCc3ccco3)nc3ccccc32)cc1 was tested, and the inhibition was 75% (active). For CC(=O)c1ccc2c(c1)N(C)c1ccccc1S2, the outcome was “inactive”. In the case of CCOC(=O)C1CCN(CC(O)COc2ccc(C(C)(C)C)cc2)CC1 (stereo not drawn), the outcome is reported as “inactive”. With CC(C)C1=Nc2cccc3cccc(c23)N1 the inhibition was 49% (active). With Cc1cccc2nc(CSc3ccc(Cl)cc3)cn12 the inhibition was 52% (active). With O=C(NC1CCCCC1)N1CCN(C(c2ccccc2)c2ccccc2)CC1 the outcome was “inactive”. In the case of COc1cc(CNC2CCCC2)c(Br)cc1OCc1ccccc1, the outcome is reported as “inactive”. In the case of COc1ccc(Nc2cc(C)nc3ccc(OC)cc23)cc1, the outcome is reported as “inactive”. With Cc1ccc(NC(=S)N(CCCN(C)C)Cc2cc3cc4c(cc3[nH]c2=O)OCO4)c(C)c1 the inhibition was 70% (active). With COc1ccc(CN2CCN(Cc3ccc(C(F)(F)F)cc3)CC2)c(OC)c1 the inhibition was 41% (active). With Cn1cc(CNCC2CCCO2)c(-c2ccc(Oc3ccccc3)cc2)n1 (stereo not drawn) the outcome was “inactive”. CCCCCCCCCCCCOC(=O)C[N+](C)(C)C was tested, and the outcome was “inactive”. CN(C)CCCN(C(=O)c1ccc(S(=O)(=O)N2CCCC2)cc1)c1nc2c(F)cc(F)cc2s1 was tested, and the outcome was “inactive”. C=C(c1ccc(O)cc1)c1ccc(O)cc1 was tested, and the inhibition was 47% (active). In the case of C/C(N)=C(/C#N)C(=O)COC(=O)CC12CC3CC(CC(C3)C1)C2, the outcome is reported as “inactive”. Cc1cccc2cc(CN(CCCN(C)C)C(=S)NCCc3ccccc3)c(=O)[nH]c12 was tested, and the outcome was “inactive”. In the case of Nc1cc(C(F)(F)F)ccc1Nc1ccccc1, the outcome is reported as “inactive”. CCC(C)NC(C(=O)Nc1ccc(Cl)c([N+](=O)[O-])c1)c1ccccc1 (stereo not drawn) was tested, and the outcome was “inactive”. For COCCn1c(SCc2cccc([N+](=O)[O-])c2)nc2ccccc2c1=O, the inhibition was 45% (active). In the case of O=C(Nc1cccc(Cl)c1)N1CCN2C(=O)c3ccccc3C12c1ccccc1 (stereo not drawn), the outcome is reported as “inactive”. With CC(C)n1c(NCc2c[nH]c3ccccc23)nc2ccccc21 the outcome was “inactive”. For Cc1nn(-c2ccccc2)c2[nH]c(C(F)(F)F)cc(=O)c12, the outcome was “inactive”.
